According to ChEMBL document CHEMBL1681705, “Optimisation of ITK inhibitors through successive iterative design cycles” (Bioorg Med Chem Lett, 2011):

Experiments:
[1] = biological target: Tyrosine-protein kinase Lyn (Homo sapiens) (UniProt P07948); assay: Inhibition of Lyn at 0.1 uM; values are per cent of control
[2] = biological target: Tyrosine-protein kinase BTK (Homo sapiens) (UniProt Q06187); assay: Inhibition of BTK at 1 uM; values are per cent of control
[3] = biological target: MAP kinase-interacting serine/threonine-protein kinase 2 (Homo sapiens) (UniProt Q9HBH9); assay: Inhibition of Mnk2 at 0.1 uM; values are per cent of control
Chain of MAP kinase-interacting serine/threonine-protein kinase 2 (Homo sapiens) (Q9HBH9 whole entry, looked up): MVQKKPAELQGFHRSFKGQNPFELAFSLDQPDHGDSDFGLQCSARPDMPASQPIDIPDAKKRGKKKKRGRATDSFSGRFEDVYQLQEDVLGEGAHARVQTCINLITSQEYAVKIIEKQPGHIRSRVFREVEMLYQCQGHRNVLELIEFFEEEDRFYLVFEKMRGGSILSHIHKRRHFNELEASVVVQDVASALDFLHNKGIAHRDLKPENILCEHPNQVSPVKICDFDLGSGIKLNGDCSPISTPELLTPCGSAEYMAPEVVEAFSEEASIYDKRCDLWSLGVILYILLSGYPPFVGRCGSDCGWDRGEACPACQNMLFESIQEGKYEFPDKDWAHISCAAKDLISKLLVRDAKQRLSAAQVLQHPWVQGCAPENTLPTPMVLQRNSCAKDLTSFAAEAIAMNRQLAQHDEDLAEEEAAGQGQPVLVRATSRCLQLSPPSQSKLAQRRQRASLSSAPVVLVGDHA

[4] = biological target: T1, Inhibitor of nuclear factor kappa-B kinase subunit beta (Homo sapiens) (UniProt O14920); assay: Inhibition of IKK-beta at 0.1 uM; values are per cent of control
T1 sequence (whole entry): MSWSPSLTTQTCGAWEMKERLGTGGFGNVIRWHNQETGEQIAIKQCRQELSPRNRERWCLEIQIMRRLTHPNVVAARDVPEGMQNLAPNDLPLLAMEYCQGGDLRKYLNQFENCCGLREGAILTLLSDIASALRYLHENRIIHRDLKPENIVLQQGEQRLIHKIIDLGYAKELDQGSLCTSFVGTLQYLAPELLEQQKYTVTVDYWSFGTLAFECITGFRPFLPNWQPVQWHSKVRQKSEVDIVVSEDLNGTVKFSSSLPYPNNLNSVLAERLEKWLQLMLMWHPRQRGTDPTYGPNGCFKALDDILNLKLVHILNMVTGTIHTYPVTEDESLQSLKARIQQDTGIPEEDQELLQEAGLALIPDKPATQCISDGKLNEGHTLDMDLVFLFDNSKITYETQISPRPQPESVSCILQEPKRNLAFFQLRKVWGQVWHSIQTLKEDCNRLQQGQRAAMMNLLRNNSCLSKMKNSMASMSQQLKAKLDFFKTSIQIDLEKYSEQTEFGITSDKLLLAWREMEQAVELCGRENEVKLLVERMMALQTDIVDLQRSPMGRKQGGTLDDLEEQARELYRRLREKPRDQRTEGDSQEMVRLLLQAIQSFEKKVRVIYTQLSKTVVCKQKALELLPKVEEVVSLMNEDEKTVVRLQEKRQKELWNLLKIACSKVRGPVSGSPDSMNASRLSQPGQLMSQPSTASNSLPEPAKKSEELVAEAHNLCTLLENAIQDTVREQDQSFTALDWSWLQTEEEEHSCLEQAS

[5] = biological target: Tyrosine-protein kinase Fer (Homo sapiens) (UniProt P16591); assay: Inhibition of Fer at 0.1 uM; values are per cent of control
Chain of Tyrosine-protein kinase Fer (Homo sapiens) (P16591 whole entry, looked up): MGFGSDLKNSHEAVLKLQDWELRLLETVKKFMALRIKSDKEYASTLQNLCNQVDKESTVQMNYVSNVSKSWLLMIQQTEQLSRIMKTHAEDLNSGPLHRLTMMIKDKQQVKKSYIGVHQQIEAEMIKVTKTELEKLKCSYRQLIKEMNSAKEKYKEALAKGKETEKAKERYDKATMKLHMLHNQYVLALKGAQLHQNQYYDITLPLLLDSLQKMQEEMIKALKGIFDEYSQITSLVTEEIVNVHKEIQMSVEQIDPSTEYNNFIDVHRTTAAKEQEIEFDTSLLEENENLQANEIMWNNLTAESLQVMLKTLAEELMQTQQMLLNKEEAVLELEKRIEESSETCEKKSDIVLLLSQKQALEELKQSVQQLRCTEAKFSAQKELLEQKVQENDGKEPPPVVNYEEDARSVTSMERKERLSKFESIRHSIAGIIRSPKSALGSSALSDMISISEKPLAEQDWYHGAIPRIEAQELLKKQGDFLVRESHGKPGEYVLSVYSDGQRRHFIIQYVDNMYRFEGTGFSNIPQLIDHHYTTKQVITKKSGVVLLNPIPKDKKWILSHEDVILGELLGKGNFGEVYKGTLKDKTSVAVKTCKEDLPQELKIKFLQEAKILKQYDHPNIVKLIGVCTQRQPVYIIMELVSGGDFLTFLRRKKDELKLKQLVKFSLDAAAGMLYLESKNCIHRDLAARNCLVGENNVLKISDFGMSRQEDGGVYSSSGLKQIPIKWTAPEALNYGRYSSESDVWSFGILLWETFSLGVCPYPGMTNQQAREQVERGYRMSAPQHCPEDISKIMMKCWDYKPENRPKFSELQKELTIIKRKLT

[6] = biological target: Serine/threonine-protein kinase N2 (Homo sapiens) (UniProt Q16513); assay: Inhibition of PRK2 at 1 uM; values are per cent of control
[7] = biological target: Macrophage colony-stimulating factor 1 receptor (Homo sapiens) (UniProt P07333); assay: Inhibition of Fms at 0.1 uM; values are per cent of control
Chain of Macrophage colony-stimulating factor 1 receptor (Homo sapiens) (P07333 whole entry): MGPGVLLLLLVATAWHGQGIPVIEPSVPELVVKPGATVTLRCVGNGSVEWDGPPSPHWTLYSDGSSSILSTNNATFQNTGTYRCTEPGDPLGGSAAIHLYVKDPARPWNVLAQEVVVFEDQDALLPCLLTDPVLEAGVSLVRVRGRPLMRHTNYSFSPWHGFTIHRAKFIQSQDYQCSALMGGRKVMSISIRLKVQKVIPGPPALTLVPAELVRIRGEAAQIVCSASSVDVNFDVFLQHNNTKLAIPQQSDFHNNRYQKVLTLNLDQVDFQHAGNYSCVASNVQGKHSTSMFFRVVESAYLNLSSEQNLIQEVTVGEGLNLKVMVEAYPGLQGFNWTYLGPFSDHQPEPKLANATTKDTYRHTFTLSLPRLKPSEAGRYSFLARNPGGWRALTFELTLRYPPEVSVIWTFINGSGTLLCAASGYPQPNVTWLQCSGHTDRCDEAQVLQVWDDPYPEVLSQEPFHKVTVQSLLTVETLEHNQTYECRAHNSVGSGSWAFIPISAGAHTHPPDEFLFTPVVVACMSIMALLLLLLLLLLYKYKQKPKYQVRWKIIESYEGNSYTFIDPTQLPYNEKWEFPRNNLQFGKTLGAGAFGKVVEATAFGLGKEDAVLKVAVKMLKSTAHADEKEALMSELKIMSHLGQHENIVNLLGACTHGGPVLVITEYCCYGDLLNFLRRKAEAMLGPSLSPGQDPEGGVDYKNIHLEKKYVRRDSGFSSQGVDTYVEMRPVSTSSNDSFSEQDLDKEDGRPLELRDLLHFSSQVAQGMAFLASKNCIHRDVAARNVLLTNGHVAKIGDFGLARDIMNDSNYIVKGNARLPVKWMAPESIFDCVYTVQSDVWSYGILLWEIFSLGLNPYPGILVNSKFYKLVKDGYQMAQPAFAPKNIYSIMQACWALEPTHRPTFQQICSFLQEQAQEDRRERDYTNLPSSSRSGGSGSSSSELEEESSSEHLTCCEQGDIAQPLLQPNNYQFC

[8] = biological target: Epidermal growth factor receptor (Homo sapiens) (UniProt P00533); assay: Inhibition of EGFR at 1 uM; values are per cent of control
[9] = biological target: LIM domain kinase 1 (Homo sapiens) (UniProt P53667); assay: Inhibition of LIMK1 at 1 uM; values are per cent of control
Chain of LIM domain kinase 1 (Homo sapiens) (P53667 whole entry, looked up, the tested form may be a part): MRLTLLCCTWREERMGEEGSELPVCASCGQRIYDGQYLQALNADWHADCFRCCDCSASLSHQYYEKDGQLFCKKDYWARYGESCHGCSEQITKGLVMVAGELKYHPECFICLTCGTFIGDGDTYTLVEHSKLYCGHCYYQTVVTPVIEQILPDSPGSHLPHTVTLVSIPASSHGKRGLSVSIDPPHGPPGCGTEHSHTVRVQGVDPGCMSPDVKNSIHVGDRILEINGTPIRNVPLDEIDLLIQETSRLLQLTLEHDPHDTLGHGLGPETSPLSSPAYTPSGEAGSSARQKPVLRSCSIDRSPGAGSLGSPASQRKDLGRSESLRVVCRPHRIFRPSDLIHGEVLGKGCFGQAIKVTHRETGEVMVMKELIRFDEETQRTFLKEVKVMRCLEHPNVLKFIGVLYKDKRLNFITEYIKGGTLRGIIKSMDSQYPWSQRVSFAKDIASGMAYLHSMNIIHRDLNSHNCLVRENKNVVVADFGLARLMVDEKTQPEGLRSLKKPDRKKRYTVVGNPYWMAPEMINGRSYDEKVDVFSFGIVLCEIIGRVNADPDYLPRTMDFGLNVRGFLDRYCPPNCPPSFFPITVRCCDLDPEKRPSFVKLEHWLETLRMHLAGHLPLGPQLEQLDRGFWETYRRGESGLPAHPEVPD

[10] = biological target: T2, Tyrosine-protein kinase ITK/TSK (Homo sapiens) (UniProt Q08881); assay: Inhibition of Itk at 0.1 uM; values are per cent of control
T2 sequence (whole entry): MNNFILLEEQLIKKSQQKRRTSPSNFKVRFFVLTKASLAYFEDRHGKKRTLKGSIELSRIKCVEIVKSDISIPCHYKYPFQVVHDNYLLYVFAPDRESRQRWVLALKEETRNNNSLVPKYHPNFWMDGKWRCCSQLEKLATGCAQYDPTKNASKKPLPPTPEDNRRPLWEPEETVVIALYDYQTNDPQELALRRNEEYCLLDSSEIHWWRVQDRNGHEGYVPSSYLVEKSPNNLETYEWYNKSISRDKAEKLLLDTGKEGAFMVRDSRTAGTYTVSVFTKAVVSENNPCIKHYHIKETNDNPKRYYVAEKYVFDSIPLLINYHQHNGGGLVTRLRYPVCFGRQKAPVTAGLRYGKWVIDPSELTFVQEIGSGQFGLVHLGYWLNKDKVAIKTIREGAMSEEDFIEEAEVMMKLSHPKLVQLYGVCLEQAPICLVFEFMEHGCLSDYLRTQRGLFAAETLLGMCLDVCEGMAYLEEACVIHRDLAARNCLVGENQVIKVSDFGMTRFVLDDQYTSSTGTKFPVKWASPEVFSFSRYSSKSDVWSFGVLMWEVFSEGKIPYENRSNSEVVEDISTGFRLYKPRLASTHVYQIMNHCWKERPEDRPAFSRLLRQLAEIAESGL

[11] = biological target: Mitogen-activated protein kinase 1 (Homo sapiens) (UniProt P28482); assay: Inhibition of MAPK1 at 1 uM
Chain of Mitogen-activated protein kinase 1 (Homo sapiens) (P28482 whole entry): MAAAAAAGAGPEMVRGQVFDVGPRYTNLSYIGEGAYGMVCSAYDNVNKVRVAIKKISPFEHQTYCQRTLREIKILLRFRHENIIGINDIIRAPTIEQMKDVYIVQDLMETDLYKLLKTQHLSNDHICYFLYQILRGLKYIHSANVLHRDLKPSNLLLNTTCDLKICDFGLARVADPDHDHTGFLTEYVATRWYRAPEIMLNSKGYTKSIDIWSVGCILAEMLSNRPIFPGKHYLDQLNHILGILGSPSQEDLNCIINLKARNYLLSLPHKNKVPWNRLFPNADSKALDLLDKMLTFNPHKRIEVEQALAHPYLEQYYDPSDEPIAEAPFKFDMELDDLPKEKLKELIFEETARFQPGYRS
In short: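 Single-point screen within a 108-kinase selectivity panel. Each kinase was tested with inhibitor at 0.1 and 1.0 micromolar, and activity was recorded as percent inhibition.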

[12] = biological target: Ribosomal protein S6 kinase alpha-1 (Homo sapiens) (UniProt Q15418); assay: Inhibition of Rsk1 at 0.1 uM; values are per cent of control
Chain of Ribosomal protein S6 kinase alpha-1 (Homo sapiens) (Q15418 whole entry): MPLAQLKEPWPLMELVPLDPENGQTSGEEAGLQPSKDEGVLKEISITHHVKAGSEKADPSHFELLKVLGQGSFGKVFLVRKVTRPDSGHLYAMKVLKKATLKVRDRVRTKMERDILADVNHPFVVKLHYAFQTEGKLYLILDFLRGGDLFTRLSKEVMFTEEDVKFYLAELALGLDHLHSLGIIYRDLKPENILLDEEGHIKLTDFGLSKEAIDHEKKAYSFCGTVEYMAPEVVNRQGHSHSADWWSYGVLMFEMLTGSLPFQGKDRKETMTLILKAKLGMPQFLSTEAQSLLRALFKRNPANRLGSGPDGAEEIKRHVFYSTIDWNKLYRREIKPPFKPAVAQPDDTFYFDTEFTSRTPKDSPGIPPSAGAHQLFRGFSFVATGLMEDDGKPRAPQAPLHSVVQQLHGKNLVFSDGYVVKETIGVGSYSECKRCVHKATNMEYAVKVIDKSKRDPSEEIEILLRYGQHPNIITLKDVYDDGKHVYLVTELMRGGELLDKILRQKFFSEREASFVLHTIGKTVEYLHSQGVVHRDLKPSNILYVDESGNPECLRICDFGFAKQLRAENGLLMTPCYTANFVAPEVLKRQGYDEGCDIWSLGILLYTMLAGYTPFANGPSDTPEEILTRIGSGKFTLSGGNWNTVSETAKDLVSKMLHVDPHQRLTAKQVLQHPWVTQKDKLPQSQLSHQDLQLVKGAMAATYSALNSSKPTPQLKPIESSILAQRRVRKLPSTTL

[13] = biological target: Fibroblast growth factor receptor 1 (Homo sapiens) (UniProt P11362); assay: Inhibition of FGFR1 at 1 uM; values are per cent of control
Chain of Fibroblast growth factor receptor 1 (Homo sapiens) (P11362 22-822 limits assumed): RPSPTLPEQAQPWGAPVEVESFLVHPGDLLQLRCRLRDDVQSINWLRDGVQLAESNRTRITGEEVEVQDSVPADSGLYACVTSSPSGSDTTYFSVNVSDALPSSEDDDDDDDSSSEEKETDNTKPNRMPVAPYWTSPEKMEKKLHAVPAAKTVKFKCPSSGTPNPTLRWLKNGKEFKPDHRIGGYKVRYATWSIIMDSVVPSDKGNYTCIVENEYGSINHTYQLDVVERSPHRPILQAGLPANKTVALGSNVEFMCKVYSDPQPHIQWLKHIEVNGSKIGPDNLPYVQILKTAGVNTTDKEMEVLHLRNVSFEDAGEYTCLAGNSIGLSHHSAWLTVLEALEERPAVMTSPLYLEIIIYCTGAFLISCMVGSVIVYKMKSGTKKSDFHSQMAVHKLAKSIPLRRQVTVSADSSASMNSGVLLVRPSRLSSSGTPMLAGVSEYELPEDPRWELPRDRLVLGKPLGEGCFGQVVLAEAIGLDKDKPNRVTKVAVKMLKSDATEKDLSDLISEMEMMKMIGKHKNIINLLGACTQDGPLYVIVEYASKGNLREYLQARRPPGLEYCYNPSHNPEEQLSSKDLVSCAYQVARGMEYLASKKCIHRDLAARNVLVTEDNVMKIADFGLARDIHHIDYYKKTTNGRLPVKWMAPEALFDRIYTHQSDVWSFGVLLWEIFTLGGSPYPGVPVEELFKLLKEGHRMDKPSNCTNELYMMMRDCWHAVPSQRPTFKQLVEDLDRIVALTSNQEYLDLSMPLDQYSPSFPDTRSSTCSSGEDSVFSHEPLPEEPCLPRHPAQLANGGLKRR

| residual activity [1] | residual activity [2] | residual activity [3] | residual activity [4] | residual activity [5] | residual activity [6] | residual activity [7] | residual activity [8] | residual activity [9] | residual activity [10] | inhibition [11] | residual activity [12] | residual activity [13] | SMILES |
| --- | --- | --- | --- | --- | --- | --- | --- | --- | --- | --- | --- | --- | --- |
| 1% | 10% | 52% | 99% | 5% | 49% | 57% | 99% | 4% | 41% | 64% | 6% | 0% | Cc1ccc2cc(-c3n[nH]c4ccc(NC5CCNC5)cc34)[nH]c2c1 (stereo unspecified) |
| 15% | -4% | 101% | 103% | 49% | 3% | 60% | -8% | 73% | 14% | 84% | 97% | -2% | Cc1ccc2cc(-c3n[nH]c4ccc(NC5CCN(Cc6ccccc6)CC5)cc34)[nH]c2c1 |
